Laboratory results taken from ChEMBL document CHEMBL1123091, “Synthesis and antiviral evaluation of nucleosides of 5-methylimidazole-4-carboxamide” (J Med Chem, 1985).
Values after ≈ are worked out from the molar mass of the structure shown.

Key:
Human alphaherpesvirus 1 [1] = experiment: Compound was tested for antiviral activity in HeLa Cell cultures, against herpes simplex virus type 1 (HSV-1), cytopathic effect induced by the virus (CPE); format: functional
How it was run: (§1)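 HeLa cells grown to confluency in petri dishes, then infected (or mock-infected) with HSV-1 at 0.5 PFU/cell. Test compound added at a range of concentrations.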

[2] = test system: Vesicular stomatitis virus; experiment: Compound was tested for antiviral activity in HeLa Cell cultures, against vesicular stomatitis virus (VSV), cytopathic effect induced by the virus (CPE); format: functional
How it was run: (§2)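 HeLa cells grown to confluency in petri dishes, then infected (or mock-infected) with VSV at 0.01 PFU/cell. Test compound added at a range of concentrations.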

[3] = Compound was tested for antiviral activity in HeLa Cell cultures, against vesicular stomatitis virus (VSV); format: ADME, organism-based; details: read-out: Tox50; how it was run: as §2
[4] = Compound was tested for antiviral activity in HeLa Cell cultures, against herpes simplex virus type 1 (HSV-1); format: organism-based; details: human alphaherpesvirus 1, HeLa cell cultures; read-out: Tox50; how it was run: as §1
[5] = Compound was tested for antiviral activity in HeLa Cell cultures against vesicular stomatitis virus (VSV); format: ADME, organism-based; details: read-out: Tox50; how it was run: as §2
[6] = Compound was tested for antiviral activity in HeLa Cell cultures against herpes simplex virus type 1 (HSV-1); format: organism-based; details: human alphaherpesvirus 1, HeLa cell cultures; read-out: Tox50; how it was run: as §1
[7] = test system: Vesicular stomatitis virus; experiment: Compound was tested for antiviral activity in HeLa Cell cultures, against vesicular stomatitis virus (VSV) expressed as cytopathic effect induced by the virus (CPE); format: functional; how it was run: as §2
Human alphaherpesvirus 1 [8] = experiment: Compound was tested for antiviral activity in HeLa Cell cultures, against herpes simplex virus type 1 (HSV-1) expressed as cytopathic effect induced by the virus (CPE); format: functional; how it was run: as §1

Which CPE50 (Human alphaherpesvirus 1 [1]) does the source give for `Cc1c(C(N)=O)ncn1[C@@H]1C[C@H](O)[C@@H](CO)O1` here?
The CPE50 was greater than 200 µg/mL.

And the CPE50 [2]?
Its CPE50 is 150 µg/mL.

And the CC50 [3]?
Its CC50 is greater than 400 µg/mL.

And the CC50 [4]?
The CC50 was greater than 200 µg/mL.

Which CC50 [5] does the source give for `Cc1c(C(N)=O)ncn1[C@H]1C[C@H](O)[C@@H](CO)O1` here?
Its CC50 is greater than 400 µg/mL.

What about the CC50 [6] of the same compound?
The CC50 was 300 µg/mL (≈ 1240 µM).

And the CPE50 [7]?
The CPE50 was 150 µg/mL.

And the CPE50 (Human alphaherpesvirus 1 [8])?
Its CPE50 is 150 µg/mL.

Which CPE50 (Human alphaherpesvirus 1 [1]) does the source give for `Cc1[nH]cnc1C(N)=O` here?
The CPE50 was greater than 200 µg/mL.

And the CC50 [4]?
Its CC50 is greater than 200 µg/mL.

With `Cc1c(C(N)=O)ncn1COCCO` as the compound, how does the CPE50 (Human alphaherpesvirus 1 [1]) read?
Its CPE50 is greater than 200 µg/mL.

And the CPE50 [2]?
The CPE50 was 180 µg/mL.

What about the CC50 [3] of the same compound?
Its CC50 is greater than 200 µg/mL.

And the CC50 [4]?
Its CC50 is greater than 200 µg/mL.

For `Cc1c(C(N)=O)ncn1C1O[C@H](CO)[C@@H](O)[C@H]1O` (some centres not stated), which CPE50 (Human alphaherpesvirus 1 [1]) is on record?
The CPE50 was 75 µg/mL.

What about the CPE50 [2] of the same compound?
Its CPE50 is 125 µg/mL.

What about the CC50 [3] of the same compound?
The CC50 was greater than 400 µg/mL.

What about the CC50 [4] of the same compound?
The CC50 was greater than 400 µg/mL.

With `NC(=O)c1ncn([C@@H]2O[C@H](CO)[C@@H](O)[C@H]2O)n1` [RIBAVIRIN] as the compound, how does the CPE50 (Human alphaherpesvirus 1 [1]) read?
The CPE50 was 75 µg/mL.

And the CPE50 [2]?
Its CPE50 is 15 µg/mL.

And the CC50 [3]?
Its CC50 is 400 µg/mL (≈ 1640 µM).

What about the CC50 [4] of the same compound?
Its CC50 is 400 µg/mL (≈ 1640 µM).
